18 compounds from ChEMBL document CHEMBL3259745, “Identification of trisubstituted-pyrazol carboxamide analogs as novel and potent antagonists of farnesoid X receptor” (Bioorg Med Chem, 2014) can be followed below.

Active and inactive are the calls of the source. The rule behind the calls is not given here. Where only a bound is given, the exact number is not on record here.

Data set [1] has as its target T1, Bile acid receptor (Homo sapiens) (UniProt Q96RI1).
T1 sequence (whole entry): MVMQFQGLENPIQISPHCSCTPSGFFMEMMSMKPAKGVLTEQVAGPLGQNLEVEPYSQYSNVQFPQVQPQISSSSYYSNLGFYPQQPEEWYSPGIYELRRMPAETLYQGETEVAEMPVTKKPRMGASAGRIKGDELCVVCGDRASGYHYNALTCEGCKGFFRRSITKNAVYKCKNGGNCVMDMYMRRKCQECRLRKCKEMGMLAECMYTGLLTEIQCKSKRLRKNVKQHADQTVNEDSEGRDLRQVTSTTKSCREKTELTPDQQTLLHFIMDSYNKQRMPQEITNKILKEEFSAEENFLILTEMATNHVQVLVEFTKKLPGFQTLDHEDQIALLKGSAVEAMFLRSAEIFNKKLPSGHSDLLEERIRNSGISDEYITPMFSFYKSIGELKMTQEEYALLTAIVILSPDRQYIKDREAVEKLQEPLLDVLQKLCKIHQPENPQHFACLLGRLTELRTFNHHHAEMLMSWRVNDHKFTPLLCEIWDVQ
In words: Antagonist activity at human GST-tagged FXR at 4.4 uM after 20 mins by TR-FRET assay relative to control. (In general: In TR-FRET formats the signal depends on donor and acceptor labels being close together.)

A short description of data set [2]: Cytotoxicity against HEK293T cells expressing FXR and beta-lactamase genes assessed as inhibition of cell viability at 40 uM after 16 hrs by CellTiter-Glo luminescent assay relative to control. It is filed as cell-based, HEK-293T. Particulars: human, read-out: INH. Put shortly:
(§1)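 Viability run alongside the agonist assay in the same GeneBLAzer FXR HEK 293T cells: 20,000 cells/well in phenol red-free DMEM with 2% charcoal/dextran-treated FBS, 0.5% DMSO, 16 h at 37°C. Cooled 20 min, then CellTiter-Glo added for 20 min in dark; luminescence read.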
(In general: In ATP-based viability assays light output follows the ATP content of the culture.)

Data set [3] has as its target T1, Bile acid receptor (Homo sapiens). In words: Agonist activity at FXR (unknown origin) expressed in HEK293T cells after 16 hrs by beta-lactamase reporter gene assay relative to control. The settings on record: HEK-293T. The format is cell-based. (Reporter assays use an easily measured gene product as a stand-in for the process of interest.)
Data set [4] shares this target. In words: Inhibition of GW4064-induced transactivation of FXR (unknown origin) expressed in HEK293T cells at 40 uM after 16 hrs by beta-lactamase reporter gene assay relative to control. It is filed as cell-based. The settings on record: HEK-293T.
Data set [5] has the same target. In words: Antagonist activity at human GST-tagged FXR at 164 nM after 20 mins by TR-FRET assay relative to control.
Data set [6] is described as follows: Cytotoxicity against HEK293T cells expressing FXR and beta-lactamase genes assessed as inhibition of cell viability at 4.4 uM after 16 hrs by CellTiter-Glo luminescent assay relative to control. It is filed as cell-based, HEK-293T. The settings on record: human, read-out: INH. Put shortly: as §1
For data set [7], the target named is T1, Bile acid receptor (Homo sapiens). Kind of data set: Inhibition of GW4064-induced transactivation of FXR (unknown origin) expressed in HEK293T cells at 1 uM after 16 hrs by beta-lactamase reporter gene assay relative to control. The format is cell-based. Particulars: HEK-293T.
Data set [8] shares this target. Kind of data set: Antagonist activity at human GST-tagged FXR at 40 uM after 20 mins by TR-FRET assay relative to control.
For data set [9] the target is unchanged. Kind of data set: Antagonist activity at human GST-tagged FXR at 13.3 uM after 20 mins by TR-FRET assay relative to control.
For data set [10] the target is unchanged. Kind of data set: Agonist activity at human FXR.
Data set [11] has the same target. Kind of data set: Antagonist activity at human GST-tagged FXR at […] nM after 20 mins by TR-FRET assay relative to control.
The target is the same in data set [12]. In words: Ratio of E16 IC50 to compound IC50 for human GST-tagged FXR after 20 mins by TR-FRET assay.
For data set [13] the target is unchanged. Kind of data set: Ratio of E16 IC50 to compound IC50 for transactivation of FXR (unknown origin) expressed in HEK293T cells after 16 hrs by beta-lactamase reporter gene assay. It is filed as cell-based. Particulars: HEK-293T.
Data set [14] can be described thus: Cytotoxicity against HEK293T cells expressing FXR and beta-lactamase genes assessed as inhibition of cell viability at 13.3 uM after 16 hrs by CellTiter-Glo luminescent assay relative to control. It is filed as cell-based, HEK-293T. Particulars: human, read-out: INH. Put shortly:
as §1

The target in data set [15] is T1, Bile acid receptor (Homo sapiens). Kind of data set: Antagonist activity at human GST-tagged FXR at 1.48 uM after 20 mins by TR-FRET assay relative to control.
The target is the same in data set [16]. Kind of data set: Antagonist activity at human GST-tagged FXR at 1.5 uM after 20 mins by TR-FRET assay relative to control.
Data set [17] shares this target. In words: Inhibition of GW4064-induced transactivation of FXR (unknown origin) expressed in HEK293T cells at 20 uM after 16 hrs by beta-lactamase reporter gene assay relative to control. The format is cell-based. The settings on record: HEK-293T.
Data set [18] concerns the target T2, Bile acid receptor (Homo sapiens, UniProt Q96RI1).
T2 sequence (Q96RI1 whole entry): T1 sequence (whole entry)
In words: Antagonist activity at human GST-tagged FXR after 20 mins by TR-FRET assay.

The target in data set [19] is T1, Bile acid receptor (Homo sapiens). The settings on record: 4.44 uM.
Data set [20] addresses T2, Bile acid receptor. Kind of data set: Inhibition of GW4064-induced transactivation of FXR (unknown origin) expressed in HEK293T cells after 16 hrs by beta-lactamase reporter gene assay. It is filed as cell-based, HEK-293T.

On to `COc1cccc(Cn2cc(C(=O)Nc3ccc(C)c(S(=O)(=O)N4CCOCC4)c3)c(C(C)C)n2)c1`, for which the inhibition in data set [1] was found to be 101%; in [4], 99.2%. Further, the cytotoxicity at 16 h, 40 µM in data set [2] was under 5%. For the same compound, the result in data set [3] was inactive.

In the case of `Cc1ccc(-c2nn(Cc3ccc4ccccc4c3)cc2C(=O)Nc2ccc(C)c(S(=O)(=O)N3CCOCC3)c2)cc1`, the outcome in data set [3] was inactive. Besides, the inhibition came out at 97.8% in data set [5] and 84.4% in [4]. Also, the cytotoxicity at 16 h, 4.4 µM in data set [6] was found to be 7.9%.

As for `Cc1ccc(NC(=O)c2cn(C(C)C)nc2-c2ccc(C(F)(F)F)cc2)cc1S(=O)(=O)N1CCOCC1`, the inhibition in data set [1] was determined as 133%; in data set [4] it was 100%. For the same compound, in [2], the cytotoxicity at 16 h, 40 µM was 19.5%. Besides, in [3], the outcome was inactive.

In the case of `COc1cccc(Cn2cc(CNc3ccc(C)c(S(=O)(=O)N4CCOCC4)c3)c(C(C)C)n2)c1`, the inhibition in [1] is 72.5%; in [4], 64.8%. Besides, the cytotoxicity at 16 h, 40 µM in data set [2] is 13.9%. The result in [3] was inactive. Also, in [7], the inhibition result is “inactive”.

As for `Cc1ccc(-c2nn(C(C)C)cc2C(=O)N(C)c2ccc(C)c(S(=O)(=O)N3CCOCC3)c2)cc1`, in [2], the cytotoxicity at 16 h, 40 µM worked out at 15%. For the same compound, the outcome in data set [3] was inactive. In addition, in data set [7], the inhibition entry was “inactive”. Further, the inhibition in [8] was determined as 133%; in data set [4], 86.4%.

Consider `COc1cccc(-c2nn(C(C)C)cc2C(=O)Nc2ccc(C)c(S(=O)(=O)N3CCOCC3)c2)c1`, for which the result in [3] was inactive. Moreover, the inhibition was determined as 150% in data set [9] and 97.8% in [4]. Moreover, in data set [6], the cytotoxicity at 16 h, 4.4 µM is 10.8%.

Consider `Cc1ccc(-c2nn(C(C)C)cc2C(=O)Nc2ccc(C)c(S(=O)(=O)N3CCOCC3)c2)cc1`, for which the inhibition in data set [1] was 131%; in [4] it was 99.1%. Besides, the cytotoxicity at 16 h, 40 µM in [2] is under 5%. In data set [3], the result was inactive.

`O=C(Nc1cccc(S(=O)(=O)N2CCOCC2)c1)c1cn(-c2ccccc2)nc1-c1ccc(Cl)cc1`: in data set [10], the outcome was inactive. In data set [2], the cytotoxicity at 16 h, 40 µM is under 5%. The inhibition in data set [11] stood at 36.9%; in [4], 38.8%.

For `O=C(Nc1ccc(S(=O)(=O)N2CCOCC2)cc1)c1cn(-c2ccccc2)nc1-c1ccc(Cl)cc1`, the result in [10] was inactive. Besides, the cytotoxicity at 16 h, 40 µM in [2] is under 5%. For the same compound, the results for the inhibition in [11] and in [4] were 17.8% and 20.6%, respectively.

As for `COc1cccc(Cn2cc(C(=O)Nc3ccc(C)c(S(=O)(=O)N4CCOCC4)c3)c(-c3ccc(C)cc3)n2)c1`, the cytotoxicity at 16 h, 40 µM in data set [2] was under 5%. Further, the result in data set [3] was inactive. Also, the figures for the inhibition in [5] and in data set [4] were 130% and 98.9%, respectively. For the same compound, the Ratio IC50 in [12] was found to be 5.26; in [13], 4.59.

On to `COc1ccc(-c2nn(-c3ccccc3)cc2C(=O)Nc2cc(S(=O)(=O)N3CCOCC3)ccc2N2CCOCC2)cc1`, for which the outcome in data set [10] was inactive. Further, in data set [2], the cytotoxicity at 16 h, 40 µM was under 5%. The inhibition in data set [11] is 11.6%; in data set [4], 27%.

On to `Cc1ccc(-c2nn(-c3nc4ccccc4s3)cc2C(=O)Nc2ccc(C)c(S(=O)(=O)N3CCOCC3)c2)cc1`, for which the outcome in [3] was inactive. For the same compound, the inhibition in data set [5] worked out at 102%; in data set [4], 79.1%. Moreover, the Ratio IC50 in [12] was determined as 3. In addition, in data set [14], the cytotoxicity at 16 h, 13.3 µM was 11.5%.

Regarding `CCN(CC)S(=O)(=O)c1cc(NC(=O)c2cnn(-c3cccnc3)c2)ccc1C`, the inhibition in [15] worked out at 23%; in data set [4], 24%. In addition, the result in data set [10] was inactive. In addition, in [2], the cytotoxicity at 16 h, 40 µM was found to be 10.3%.

For the compound `CCCCn1cc(C(=O)Nc2ccc(C)c(S(=O)(=O)N3CCOCC3)c2)c(-c2ccc(C)cc2)n1`, the outcome in [3] was inactive. In addition, the inhibition in data set [16] came out at 130%; in data set [17] it was 97.9%. For the same compound, in [6], the cytotoxicity at 16 h, 4.4 µM turned out to be 10.3%.

`COc1cccc(Cn2cc(CNc3ccc(C)c(S(=O)(=O)N4CCOCC4)c3)c(-c3cccc(OC)c3)n2)c1`: the values for the inhibition in data set [15] and in data set [4] were 39.8% and 3.1%, respectively. Also, the cytotoxicity at 16 h, 40 µM in data set [2] is under 5%. Further, in [3], the outcome was inactive. Besides, the inhibition entry in data set [7] was “inactive”.

In the case of `Cc1ccc(-c2nn(CC3CC3)cc2C(=O)Nc2ccc(C)c(S(=O)(=O)N3CCOCC3)c2)cc1`, the cytotoxicity at 16 h, 40 µM in data set [2] is under 5%. The result in data set [3] was inactive. Moreover, the inhibition in data set [16] worked out at 105%; in data set [4] it was 100%.

Take `COc1cccc(Cn2cc(C(=O)N(C)c3ccc(C)c(S(=O)(=O)N4CCOCC4)c3)c(C(C)C)n2)c1`: the cytotoxicity at 16 h, 40 µM in data set [2] is 13.5%. Besides, the outcome in [3] was inactive. The inhibition entry in data set [7] is “inactive”. Also, the inhibition in data set [17] worked out at 2.4%; in [8] it was 80.3%.

Take `O=C(Nc1cccc(S(=O)(=O)N2CCOCC2)c1)c1cn(-c2ccccc2)nc1-c1cccnc1`: the outcome in data set [10] was inactive. Moreover, in data set [2], the cytotoxicity at 16 h, 40 µM is under 5%. In addition, the IC50 was determined as 1.3 µM against Bile acid receptor [18] and 10.8 µM against Bile acid receptor [20]. Moreover, the inhibition came to 90.4% in data set [19] and 82.3% in [4].

In general, inhibition refers to the relative decrease from the control value, in per cent. Usually IC50 stands for the point on the concentration scale where inhibition reaches its midpoint. Low values mean greater potency, high ones weaker potency.
